{"data": "Results of several laboratories", "ESR1": "Estrogen receptor (ESR1, Homo sapiens, UniProt P03372)", "ADRA2C": "Alpha-2C adrenergic receptor (ADRA2C, Homo sapiens, UniProt P18825)", "M-phase phosphoprotein 8 chromodomain": "M-phase phosphoprotein 8, chromodomain (Homo sapiens, UniProt Q99549)", "note": "Protocols differ between the studies behind these lines."}
{"SMILES": "O=C(CCCc1ccccc1)OC(CCN1CCN(CCCN(c2ccc(F)cc2)c2ccc(F)cc2)CC1)c1ccccc1 (centres unmarked)", "target": "Norepinephrine transporter (Slc6a2, Rattus norvegicus, UniProt Q9WTR4)", "test": "ligand displacement, radioligand", "quantity": "Ki", "value": "> 10000 nM"}
{"SMILES": "Clc1ccc(-c2ccccc2Cl)cc1", "target": "ESR1", "test": "reporter gene, agonist, luciferase", "quantity": "EC50", "value": "20000 nM"}
{"SMILES": "C[C@H](N)Cn1ncc2ccc3c(c21)CCCO3", "target": "ADRA2C", "test": "ligand displacement, radioligand", "quantity": "Ki", "value": "24800 nM"}
{"SMILES": "Cc1cc(O)cc(C)c1C[C@H](N)C(=O)N[C@H](C)C(=O)NCC(=O)N[C@@H](Cc1ccc(Cl)cc1)C(=O)N(C)CCC[C@@]1(c2ccc(F)cc2)OCc2cc(C#N)ccc21", "target": "ADRA2C", "test": "ligand displacement, radioligand", "quantity": "Ki", "value": "240 nM"}
{"SMILES": "CCN(CCCC[C@H](NC(=O)[C@H](CC(C)C)NC(=O)[C@H](C)NC(=O)[C@H](Cc1ccccc1)NC(=O)c1ccc(Br)c(N)c1)C(=O)N[C@@H](CO)C(N)=O)C(C)C", "target": "M-phase phosphoprotein 8 chromodomain", "test": "cell-free assay, TR-FRET", "quantity": "IC50", "value": "290 nM"}
{"SMILES": "O=C1C[C@@H](c2ccc(O)cc2)Oc2cc(O)ccc21", "target": "ESR1", "test": "reporter gene, agonist, luciferase", "quantity": "EC50", "value": "681 nM"}
{"SMILES": "CCN(CCCC[C@H](NC(=O)[C@H](CC(C)C)NC(=O)[C@H](C)NC(=O)[C@H](Cc1ccccc1)NC(=O)c1ccoc1)C(=O)N[C@@H](CO)C(N)=O)C(C)C", "target": "M-phase phosphoprotein 8 chromodomain", "test": "cell-free assay, TR-FRET", "quantity": "IC50", "value": "1200 nM"}
{"SMILES": "Oc1ccc(-c2cc(Cl)ccc2Cl)c(Cl)c1", "target": "ESR1", "test": "reporter gene, agonist, luciferase", "quantity": "EC50", "value": "200 nM"}
{"SMILES": "CC[N+](C)(C)c1cccc(O)c1", "target": "AChE (Phlebotomus papatasi, UniProt M1F887)", "test": "enzyme activity, inhibitor", "quantity": "IC50", "value": "1180 nM"}
{"SMILES": "O=c1c2ccccc2[se]n1-c1ccccc1", "target": "Leucine-rich repeat serine/threonine-protein kinase 2 (LRRK2, Homo sapiens, UniProt Q5S007, G2019S)", "test": "enzyme activity, inhibitor, radiometric", "quantity": "IC50", "value": "1860 nM"}
{"SMILES": "CCN(CCCC[C@H](NC(=O)[C@H](CC(C)C)NC(=O)[C@H](C)NC(=O)[C@H](Cc1ccccc1)NC(=O)c1ccncc1)C(=O)N[C@@H](CO)C(N)=O)C(C)C", "target": "M-phase phosphoprotein 8 chromodomain", "test": "cell-free assay, TR-FRET", "quantity": "IC50", "value": "990 nM"}
{"SMILES": "c1cc[c]([Sn]([c]2ccccc2)[c]2ccccc2)cc1", "target": "Peroxisome proliferator-activated receptor gamma (Pparg, Mus musculus, UniProt P37238)", "test": "reporter gene, agonist, luciferase", "quantity": "EC50", "value": "70 nM"}
{"SMILES": "CCN(CCCC[C@H](NC(=O)[C@H](Cc1ccc(OC)c(OC)c1)NC(=O)[C@H](C)NC(=O)[C@H](Cc1ccccc1)NC(=O)c1cccnc1)C(=O)N[C@@H](CO)C(N)=O)C(C)C", "target": "M-phase phosphoprotein 8 chromodomain", "test": "cell-free assay, TR-FRET", "quantity": "IC50", "value": "1900 nM"}
{"SMILES": "Oc1ccc(-c2cccc(Cl)c2)cc1Cl", "target": "ESR1", "test": "reporter gene, agonist, luciferase", "quantity": "EC50", "value": "8200 nM"}
